This sample holds only a part of the variants without activity.
B1: tRNA (parent)
chain: GUUCCGUUGGCGUAAUGGUAACGCGUCUCCCUCCUAAGGAGAAGACUGCGGGUUCGAGUCCCGUACGGAACG

Variants of: B1
Experiment: yeast fitness relative to wild type (ratio to wild type); higher = fitter; tRNA-Arg(CCU), competitive growth, 37 C, YPD
How it was run: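 Genotype frequency changes were the basis for Darwinian fitness relative to wild type. The frequencies came from 100-nucleotide paired-end sequencing of gene amplicons from the start population and each end population of pooled yeast strains with tRNA-Arg(CCU) gene variants at the native locus. Competition ran in YPD at 37°C for 24 hours in six replicates, genotypes needed ≥ 100 starting reads, and estimates < 0.5 were set to 0.5.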

Row | Variant | yeast fitness
1 | GUUCCGUUCGCGUAAUGGUAACGCGUCUCCCUCCUAAGGAGAACACUGCGGGUUCGAGUCCCGUAUGGAACG [G9C G44C C66U] | 0.568
2 | GUUCCGUUCGCGUAAUGGUAACGCGUCUCCCUCCUAAGGAGAAGACUGCCGGUUCGAGUUCAGUACGGAACG [G9C G50C C60U C62A] | ≤ 0.5
3 | GUUCCGUUCGCGUAAUGGUAACGCGUCUCCCUCCUAAGGAGAAGACUGCGCGUUCGAGUCCGGUACGGAACG [G9C G51C C62G] | ≤ 0.5
4 | GUUCCGUUCGCGUAAUGGUAACGCGUCUCCCUCCUAAGGAGAAGACUGCGCAUUCGAGUACCGUACGGAUCG [G9C G51C G52A C60A A70U] | ≤ 0.5
5 | GUUCCGUUCGCGUAAUGGUAACGCGUCUCCCUCCUAAGGAGAAGACUGCGCGUUCGAAUCCCGUACGGAACG [G9C G51C G58A] | ≤ 0.5
6 | GUUCCGUUCGCGUAAUGGUAACGCGUCUCCCUCCUAAGGAGAAGACUGCGGAUUCGAGUCCCGUACGGAACG [G9C G52A] | 0.564
7 | GUUCCGUUCGCGUAAUGGUAACGCGUCUCCCUCCUAAGGAGAAGACUGCGGCUUCGAGUACCGUACGGAACG [G9C G52C C60A] | ≤ 0.5
8 | GUUCCGUUCGCGUAAUGGUAACGCGUCUCCCUCCUAAGGAGAAGACUGCGGGUUCAAGUCCCGUACGGAACG [G9C G56A] | 0.863
9 | GUUCCGUUCGCGUAAUGGUAACGCGUCUCCCUCCUAAGGAGAAGACUGCGGGUUCGAAUCCCGUACGGAACG [G9C G58A] | 0.869
10 | GUUCCGUUCGCGUAAUGGUAACGCGUCUCCCUCCUAAGGAGAAGACUGCGGGUUCGACUCCCGUACGGAACG [G9C G58C] | 1.06
11 | GUUCCGUUCGCGUAAUGGUAACGCGUCUCCCUCCUAAGGAGAAGACUGCGGGUUCGACAUCCGUACGGAACG [G9C G58C U59A C60U] | ≤ 0.5
12 | GUUCCGUUCGCGUAAUGGUAACGCGUCUCCCUCCUAAGGAGAAGACUGCGGGUUCGAGUCCCGUACAGAACG [G9C G67A] | 0.58
13 | GUUCCGUUCGCGUAAUGGUAACGCGUCUCCCUCCUAAGGAGAAGACUGCGGGUUCGAGUCCCGUACGAAACG [G9C G68A] | 0.763
14 | GUUCCGUUCGCGUAAUGGUAACGCGUCUCCCUCCUAAGGAGAAGACUGCGGGUUCGAGUCCCGUACGCCACG [G9C G68C A69C] | ≤ 0.5
15 | GUUCCGUUCGCGAAAUCGUAACGCGUCUCCCUCCUAAGGAGAAGACUGCGGGUUCGAGUCCCGUACGGAACG [G9C U13A G17C] | ≤ 0.5
16 | GUUCCGUUCGCGAAAUGGUAACGCAUCUCCCUCCUAAGGCGAAGACUGCGGGUUCGCGUCACGUACGGAACG [G9C U13A G25A A40C A57C C61A] | ≤ 0.5
17 | GUUCCGUUCGCGAAAUGGUAACGCAUCUCCCUCCUAAGGCGAAGACUGCGGGUUCGCGUCACGUACAGAACG [G9C U13A G25A A40C A57C C61A G67A] | 0.553
18 | GUUCCGUUCGCGAAAUGGUAACGCAUCUCCCUCCUAAGGCGAAGACUGCGGGUUCGAGUCCCGUAUGGAACG [G9C U13A G25A A40C C66U] | ≤ 0.5
19 | GUUCCGUUCGCGAAAUGGUAACGCAUCUCCCUCCUAAGGAGAAGACUGCGGGUUCGAGUCCCGUUCGGAACG [G9C U13A G25A A65U] | ≤ 0.5

Row | Variant | yeast fitness
20 | GUUCCGUUCGCGCAAUGGUAACGCGUCUCCCUCCUAAGGAGAAGACUGCGGGUUCGAGUCCCGUACGGAACG [G9C U13C] | 0.626
21 | GUUCCGUUCGCGCAAUGGUCACGCGUCUCCCUCCUAAGGAGAAGACUGCGGGUUCGAGUCCCGUACGGAACG [G9C U13C A20C] | 0.706
22 | GUUCCGUUCGCGCAAUGGUAACGCGUCUCCCUCCUAAGGAGAUGACUGCGGGUUCGAGUCCCGUACGGAACG [G9C U13C A43U] | 0.618
23 | GUUCCGUUCGCGCAAUGGUAACGCGUCUCACUCCUAAGGAGAAGAAUCCGGGUUCGAGUCCCGUACGGACCG [G9C U13C C30A C46A G48C A70C] | 0.548
24 | GUUCCGUUCGCGCAAUGGUAACGCGUCUCGCUCCUAAGGAGAAGACUGCGGGUUCGAGUCUCGUACGGAACG [G9C U13C C30G C61U] | ≤ 0.5
25 | GUUCCGUUCGCGCAAUGGUAACGCGUCUCCCUCCUAAGGAGAAGACGGCGGGUUCGAGUCCCGUACGGAACG [G9C U13C U47G] | ≤ 0.5
26 | GUUCCGUUCGCGGAAUGGUAACGCGUCCCCCUCCUAAGGACACGUCCGGGGGGUCGAGUCCCGUACGGCACG [G9C U13G U28C G41C A43C A45U U47C C49G U53G A69C] | ≤ 0.5
27 | GUUCCGUUCGCGUAAAGGUAACGCGUCUACCUCCUAAGGAGAAGACUGCGGGUUCGACUCCCGUACGGUACG [G9C U16A C29A G58C A69U] | 0.645
28 | GUUCCGUUCGCGUAACGGUAACGCGUCUCCCUCCUAAGGAGCAGACUGCGGGUUCGAGUCCCGUACGGAACG [G9C U16C A42C] | ≤ 0.5
29 | GUUCCGUUCGCGUAACGGUAACGCGUCUCUCUCCUAAGGAGAAGACUGCGGGUUCGAGUCCCGUGCGGAACG [G9C U16C C30U A65G] | ≤ 0.5
30 | GUUCCGUUCGCGUAACGGUAACGCGUCUCUCGCCUAAGGAGAAGACUGCGGGUUCGAGUCCCGUACGGAACG [G9C U16C C30U U32G] | ≤ 0.5
31 | GUUCCGUUCGCGUAACGGUAACGCGUCUCCCUCCUAAGGAGAAGACUGCGGGUUCGAGUCCCGUAUGGAACG [G9C U16C C66U] | ≤ 0.5
32 | GUUCCGUUCGCGUAAGGGUAACGCGUCUCCCUCCUACGGAGAAGACUGCGGGUUCGAGUCCCGUACGGAACG [G9C U16G A37C] | 0.735
33 | GUUCCGUUCGCGUAAGGGUAACGCGUCUCCCUCCUAAGGAGAAGACUGCGGGUUCGAGUCCCGUUCGGAACG [G9C U16G A65U] | ≤ 0.5
34 | GUUCCGUUCGCGUAAGGGUAACGCGUCUACCUCCUAAGGAGAAGACUGCGGGUUCGAGUCCCGUAUGGAACG [G9C U16G C29A C66U] | ≤ 0.5
35 | GUUCCGUUCGCGUAAUGGAAGCGCGUCUCCCUCCUAAGGAGACGACUGCGGGUUCGAGUCCCGUGCAGAACG [G9C U19A A21G A43C A65G G67A] | ≤ 0.5
36 | GUUCCGUUCGCGUAAUGGAAACGCGUCUCCCUCCUAAGGAGAAGACUGCGGGUUCGAAUCCCGUGCGGAACG [G9C U19A G58A A65G] | ≤ 0.5
37 | GUUCCGUUCGCGUAAUGGCAACGCGUCUCCCUCCUAAGGAGAAGACUGCGGGUUCGAGUCCCGUACGGAACG [G9C U19C] | 0.764

Reference: the RNAGym collection of RNA variant scans (doi:10.1126/science.aae0568)
